# Measurements taken from ChEMBL document CHEMBL1125827, “Synthesis and smooth muscle relaxant activity of a new series of potassium channel activators: 3-amido-1,1-dimethylindan-2-ols” (J Med Chem, 1991).
# Legend:
# Cavia porcellus [1] = organism: Cavia porcellus; assay: Inhibition of spontaneous tone in guinea pig isolated trachealis; assay type: functional, Trachea
# Cavia porcellus [2] = organism: Cavia porcellus; assay: Intrinsic activity was measured for inhibition of spontaneous tone in guinea pig isolated trachealis; assay type: functional
# Outline: (§1)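 Spontaneously toned guinea pig trachealis, with compounds added cumulatively. Intrinsic activity is the ratio of maximum relaxation at concentrations up to 20 μM to the maximum relaxation produced by isoprenaline (10⁻³ M) at the end of the experiment, expressed as an arithmetic mean.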
# Cavia porcellus [3] = organism: Cavia porcellus; assay: Compound was measured for inhibition of spontaneous tone in guinea pig isolated trachealis; e=Insufficient material for evaluation; assay type: functional
# Outline: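 Spontaneously developed tension held at […]. Compounds added cumulatively. Inhibition expressed as a percentage of the relaxation produced by isoprenaline (10⁻³ M) given at the end. IC50 is the concentration giving 50% of the isoprenaline response, read from the dose-response curve; generally a geometric mean of four or more determinations.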
# Cavia porcellus [4] = organism: Cavia porcellus; assay: Intrinsic activity was measured for inhibition of spontaneous tone in guinea pig isolated trachealis; e=Insufficient material for evaluation; assay type: functional; outline: as §1
SMILES,"IC50 (Cavia porcellus [1]; Cavia porcellus, Trachea)",IC50 (Cavia porcellus [1]),IC50 (Cavia porcellus [3]),Intrinsic activity (Cavia porcellus [2]),Intrinsic activity (Cavia porcellus [4])
CC1(C)C=C(CN2CCCC2=O)c2cc(C#N)ccc21,14000 nM,,,0.6,
CC1(C)C=C(N2CCCCC2=O)c2cc([N+](=O)[O-])ccc21,,,,0.94,
CC1(C)C=C(n2ccccc2=O)c2cc([N+](=O)[O-])ccc21,840 nM,,,0.95,
CC1CCC(=O)N1[C@@H]1c2cc([N+](=O)[O-])ccc2C(C)(C)[C@H]1O (stereo in doubt; 36a),,,,0.89,
CC1(C)C=C(Cn2ccccc2=O)c2cc(C#N)ccc21,> 20000 nM,,,0.32,
CC1(C)c2ccc(I)cc2[C@@H](N2CCCCC2=O)[C@@H]1O,,,,0.96,
CC1(C)C=C(N2CCCCC2=O)c2ccc(C(F)(F)F)cc21,8500 nM,,,0.89,
CC1(C)c2ccc(C#N)cc2[C@@H](n2ccccc2=O)[C@@H]1O,1940 nM,,,0.81,
CC1(C)C=C(n2ccccc2=O)c2cc(C#N)ccc21,5260 nM,,,0.77,
CCc1ccc2c(c1)[C@@H](n1ccccc1=O)[C@H](O)C2(C)C,2170 nM,,,0.93,
CC1(C)c2ccc(N)cc2[C@@H](n2ccccc2=O)[C@@H]1O,> 20000 nM,,,0.1,
CC1(C)Oc2ccc(C#N)cc2C(N2CCCC2=O)C1O (centres undefined) [CROMAKALIM],,,,0.89,
C[C@@H]1CCC(=O)N1C1=CC(C)(C)c2ccc([N+](=O)[O-])cc21,2420 nM,,,0.84,
CC1(C)c2cc(C(F)(F)F)ccc2[C@@H](n2ccccc2=O)[C@@H]1O,> 20000 nM,,,0.14,

# Continued, in another order:
"IC50 (Cavia porcellus [1]; Cavia porcellus, Trachea)",IC50 (Cavia porcellus [1]),IC50 (Cavia porcellus [3]),SMILES,Intrinsic activity (Cavia porcellus [2]),Intrinsic activity (Cavia porcellus [4])
> 20000 nM,,,O=C1CCCN1[C@@H]1c2cc([N+](=O)[O-])ccc2C[C@H]1O,0.4,
2780 nM,,,CCc1ccc2c(c1)[C@@H](N1CCCCC1=O)[C@H](O)C2(C)C,0.84,
150 nM,,,CC1(C)c2ccc([N+](=O)[O-])cc2[C@@H](n2ccccc2=O)[C@@H]1O,0.89,
,> 20000 nM,,C[C@@H]1CCC(=O)N1[C@@H]1c2cc([N+](=O)[O-])ccc2C(C)(C)[C@H]1O (stereo in doubt; 37),0.3,
350 nM,,,CC1(C)c2ccc([N+](=O)[O-])cc2[C@@H](N2CCCCC2=O)[C@H]1O,0.89,
490 nM,,,CC1(C)Oc2ccc(C#N)cc2[C@@H](N2CCCC2=O)[C@@H]1O [LEVCROMAKALIM],0.88,
> 20000 nM,,,CC1(C)c2cc(C(F)(F)F)ccc2[C@@H](N2CCCCC2=O)[C@@H]1O,0.15,
> 20000 nM,,,CC1(C)c2ccc([N+](=O)[O-])cc2[C@@H](N2CCCC2=O)[C@H]1O (relative stereo),0.26,
,3900 nM,,CC1CCC(=O)N1[C@@H]1c2cc([N+](=O)[O-])ccc2C(C)(C)[C@H]1O (stereo in doubt; 36b),0.9,
2800 nM,,,CC1(C)c2ccc([N+](=O)[O-])cc2[C@@H](N2CCCC2=O)[C@@H]1O,0.88,
> 20000 nM,,,CCc1ccc2c(c1)C(C)(C)[C@@H](O)[C@@H]2N1CCCCC1=O,0.4,
270 nM,,,CC1(C)c2ccc(C#N)cc2[C@@H](N2CCCCC2=O)[C@@H]1O,0.94,
> 20000 nM,,,CC1(C)c2cc(C#N)ccc2[C@@H](N2CCCCC2=O)[C@@H]1O,0.17,
,260 nM,,C[C@@H]1CCC(=O)N1[C@@H]1c2cc([N+](=O)[O-])ccc2C(C)(C)[C@H]1O (stereo in doubt; 36),0.99,
,,Insufficient material,C[C@H]1CCC(=O)N1C1=CC(C)(C)c2ccc([N+](=O)[O-])cc21,,Insufficient material
